ChEMBL document CHEMBL1133742, “17beta-O-Aminoalkyloximes of 5beta-androstane-3beta,14beta-diol with digitalis-like activity: synthesis, cardiotonic activity, structure-activity relationships, and molecular modeling of the Na(+),K(+)-ATPase receptor” (J Med Chem, 2000)
pEC50, pIC50: −log10 of the molar value.

Experiments:
Cavia porcellus [1] = organism: Cavia porcellus; assay: Concentration producing 50% of the maximal increase in the force of contraction in isolated guinea pig left atrium; format: functional; settings: Cardiac atrium
Summary of the method: (§1)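 Isolated guinea pig atria in solution bubbled with 95% O2/5% CO2, field-stimulated by platinum electrodes at 1 Hz (1 ms square pulses, twice threshold voltage). After 60 min equilibration, cumulative concentrations added, each held until maximal response or arrhythmia.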

Cavia porcellus [2] = assay: Compound dose producing maximum increase in dP/dt, in anesthetized guinea pig during slow intravenous infusion of 41.4 uM solution.; format: functional
Summary of the method: (§2)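 Anesthetized guinea pigs with jugular vein cannula and tracheal intubation (spontaneous respiration); +dP/dt recorded. Compound dissolved in DMSO, diluted with physiological solution to 1% DMSO final, infused IV at 0.16 mL/min until death or up to 90 min. Starting infusate concentration was based on the atrial EC50. Doses for maximal inotropic effect and for death determined; ED80 taken from dose–response curves. Means ± SEM where possible.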

[3] = Percent increase in force of contraction in vitro determined using electrically driven guinea pig left atrium.; format: functional; settings: Cavia porcellus, Cardiac atrium; summary of the method: as §1
Cavia porcellus [4] = assay: Compound dose producing maximum inotropic effect in anesthetized guinea pig during slow intravenous infusion of 41.4 uM solution.; format: functional; summary of the method: as §2
Cavia porcellus [5] = assay: Compound dose producing 80% of increase in dP/dt in anesthetized guinea pig during slow intravenous infusion of 41.4 uM solution.; format: functional; summary of the method: as §2
[6] = target: Sodium/potassium-transporting ATPase; assay: In vitro inhibitory concentration against dog kidney Na+/K+ ATPase; format: protein-complex assay, Canis lupus familiaris
Summary of the method: (§3)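 Na+,K+-ATPase isolated and purified from dog kidney. Inhibition measured as percent hydrolysis of 32P-ATP with versus without compound. […] Single-concentration entries report percent inhibition at the stated concentration. Compounds tested within 1–4 h of dissolution.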

Cavia porcellus [7] = assay: Compound dose causing lethality in anesthetized guinea pig during slow intravenous infusion of 41.4 uM solution.; format: toxicity, organism-based; settings: in vivo; summary of the method: as §2
Cavia porcellus [8] = assay: Compound dose producing maximum increase in dP/dt, in anesthetized guinea pig during slow intravenous infusion of 220 uM solution.; format: functional; summary of the method: as §2
Cavia porcellus [9] = assay: Compound dose producing maximum inotropic effect in anesthetized guinea pig during slow intravenous infusion of 220 uM solution.; format: functional; summary of the method: as §2
Cavia porcellus [10] = assay: Compound dose producing 80% of increase in dP/dt in anesthetized guinea pig during slow intravenous infusion of 220 uM solution.; format: functional; summary of the method: as §2
Cavia porcellus [11] = assay: Compound dose causing lethality in anesthetized guinea pig during slow intravenous infusion of 220 uM solution.; format: toxicity, organism-based; settings: in vivo; summary of the method: as §2
[12] = Compound at 100 uM was tested in vitro for the inhibition of dog kidney Na+/K+ ATPase; settings: Canis lupus familiaris, target entry is the homologue from another species; summary of the method: as §3
[13] = target: Sodium/potassium-transporting ATPase subunit alpha-1 (Canis lupus familiaris, UniProt P50997); assay: In vitro inhibitory concentration against dog kidney Na+,K+-ATPase
Summary of the method: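 Na+,K+-ATPase isolated and purified from dog kidney. Inhibition measured as percent hydrolysis of 32P-ATP with versus without compound. Single-concentration entries report percent inhibition at the stated concentration. Compounds tested within 1–4 h of dissolution.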

[14] = In vitro maximum inotropic effect on contractile force of an electrically driven guinea pig left atrium.; format: functional, Cavia porcellus, Cardiac atrium; summary of the method: as §1
Cavia porcellus [15] = assay: Compound dose producing maximum increase in dP/dt, in anesthetized guinea pig during slow intravenous infusion of 375 uM solution.; format: functional; summary of the method: as §2
Cavia porcellus [16] = assay: Compound dose causing lethality in anesthetized guinea pig during slow intravenous infusion of 375 uM solution.; format: toxicity, organism-based; settings: in vivo; summary of the method: as §2
Cavia porcellus [17] = assay: Compound dose producing 80% of increase in dP/dt in anesthetized guinea pig during slow intravenous infusion of 375 uM solution.; format: functional; summary of the method: as §2
Cavia porcellus [18] = assay: Compound dose producing maximum inotropic effect in anesthetized guinea pig during slow intravenous infusion of 375 uM solution.; format: functional; summary of the method: as §2
Cavia porcellus [19] = assay: Compound dose producing maximum inotropic effect in anesthetized guinea pig during slow intravenous infusion of 11.0 uM solution.; format: functional; summary of the method: as §2
Cavia porcellus [20] = assay: Compound dose producing 80% of increase in dP/dt in anesthetized guinea pig during slow intravenous infusion of 11.0 uM solution.; format: functional; summary of the method: as §2
Cavia porcellus [21] = assay: Compound dose producing maximum increase in dP/dt, in anesthetized guinea pig during slow intravenous infusion of 11.0 uM solution.; format: functional; summary of the method: as §2
Cavia porcellus [22] = assay: Compound dose causing lethality in anesthetized guinea pig during slow intravenous infusion of 11.0 uM solution.; format: toxicity, organism-based; settings: in vivo; summary of the method: as §2
Cavia porcellus [23] = assay: Compound dose producing maximum increase in dP/dt, in anesthetized guinea pig during slow intravenous infusion of 12.8 uM solution.; format: functional; summary of the method: as §2
Cavia porcellus [24] = assay: Compound dose producing 80% of increase in dP/dt in anesthetized guinea pig during slow intravenous infusion of 12.8 uM solution.; format: functional; summary of the method: as §2
Cavia porcellus [25] = assay: Compound dose producing maximum inotropic effect in anesthetized guinea pig during slow intravenous infusion of 12.8 uM solution.; format: functional; summary of the method: as §2
Cavia porcellus [26] = assay: Compound dose causing lethality in anesthetized guinea pig during slow intravenous infusion of 12.8 uM solution.; format: toxicity, organism-based; settings: in vivo; summary of the method: as §2
Cavia porcellus [27] = assay: Compound dose causing lethality in anesthetized guinea pig during slow intravenous infusion of 1000 uM solution.; format: toxicity, organism-based; settings: in vivo; summary of the method: as §2
Cavia porcellus [28] = assay: Compound dose producing 80% of increase in dP/dt in anesthetized guinea pig during slow intravenous infusion of 1000 uM solution.; format: functional; summary of the method: as §2
Cavia porcellus [29] = assay: Compound dose producing maximum inotropic effect in anesthetized guinea pig during slow intravenous infusion of 1000 uM solution.; format: functional; summary of the method: as §2
Cavia porcellus [30] = assay: Compound dose producing maximum increase in dP/dt, in anesthetized guinea pig during slow intravenous infusion of 1000 uM solution.; format: functional; summary of the method: as §2
Cavia porcellus [31] = assay: Compound dose producing maximum increase in dP/dt, in anesthetized guinea pig during slow intravenous infusion of 51.2 uM solution.; format: functional
Summary of the method: (§4)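 Anesthetized guinea pig; jugular vein cannula, trachea intubated, spontaneous respiration. After stabilization, compound in physiological solution with 1% DMSO (final) infused at 0.16 mL/min until death or up to 90 min. Infused concentration chosen from the paced guinea pig atria EC50. Read-out is +dP/dt. Doses for the maximal inotropic increase and for death were determined; ED80 (80% increase over basal) came from dose-response curves. Means ± SEM.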

Cavia porcellus [32] = assay: Compound dose producing maximum inotropic effect in anesthetized guinea pig during slow intravenous infusion of 51.2 uM solution.; format: functional; summary of the method: as §4
Cavia porcellus [33] = assay: Compound dose causing lethality in anesthetized guinea pig during slow intravenous infusion of 51.2 uM solution.; format: toxicity, organism-based; settings: in vivo; summary of the method: as §2
Cavia porcellus [34] = assay: Compound dose producing 80% of increase in dP/dt in anesthetized guinea pig during slow intravenous infusion of 51.2 uM solution.; format: functional; summary of the method: as §4

C[C@]12CC[C@H](O)C[C@H]1CC[C@@H]1[C@@H]2CC[C@]2(C)[C@@H](/C=N/OCCCN)CC[C@]12O.O=C(O)C(=O)O
pEC50 (Cavia porcellus [1]): 6.74
Emax (Cavia porcellus [2]): 163%
Emax [3]: 126%
Emax (Cavia porcellus [4]): 0.435 µM/kg
ED80 (Cavia porcellus [5]): 0.24 µM/kg
pIC50 [6]: 7.70
LD (Cavia porcellus [7]): 0.663 µM/kg

CN(C)CCO/N=C\CC[C@H]1CC[C@]2(O)[C@@H]3CC[C@@H]4C[C@@H](O)CC[C@]4(C)[C@H]3CC[C@]12C.O=C(O)C(=O)O
pEC50 (Cavia porcellus [1]): 6.19
Emax [3]: 150%
Emax (Cavia porcellus [8]): 132%
pIC50 [6]: 7.00
Emax (Cavia porcellus [9]): 3.65 µM/kg
ED80 (Cavia porcellus [10]): 0.814 µM/kg
LD (Cavia porcellus [11]): 7.83 µM/kg

CCCO/N=C/C(C)=C/[C@H]1CC[C@]2(O)[C@@H]3CC[C@@H]4C[C@@H](O)CC[C@]4(C)[C@H]3CC[C@]12C
pIC50 [6]: < 5.00
inhibition [12]: 40%

C[C@]12CC[C@H](O)C[C@H]1CC[C@@H]1[C@@H]2CC[C@]2(C)[C@@H](/C=C/C=C/CCCN)CC[C@]12O
pEC50 (Cavia porcellus [1]): 7.46
pIC50 [13]: 6.49
Emax [3]: 73%
Concentration giving maximal inotropic effect [14]: 0.1 µM

CC(/C=N/OCCCN)=C\[C@H]1CC[C@]2(O)[C@@H]3CC[C@@H]4C[C@@H](O)CC[C@]4(C)[C@H]3CC[C@]12C.O=C(O)C(=O)O
pEC50 (Cavia porcellus [1]): 6.77
Emax [3]: 90%
Emax (Cavia porcellus [15]): 99%
pIC50 [6]: 6.70
LD (Cavia porcellus [16]): 1.67 µM/kg
ED80 (Cavia porcellus [17]): 0.447 µM/kg
Emax (Cavia porcellus [18]): 0.884 µM/kg

CN(C)CCO/N=C/C=C/[C@H]1CC[C@]2(O)[C@@H]3CC[C@@H]4C[C@@H](O)CC[C@]4(C)[C@H]3CC[C@]12C.O=C(O)C(=O)O
pEC50 (Cavia porcellus [1]): 7.24
Emax [3]: 191%
Emax (Cavia porcellus [19]): 0.275 µM/kg
pIC50 [6]: 7.52
Concentration giving maximal inotropic effect [14]: 0.3 µM
ED80 (Cavia porcellus [20]): 0.185 µM/kg
Emax (Cavia porcellus [21]): 110%
LD (Cavia porcellus [22]): 0.385 µM/kg

C[C@]12CC[C@H](O)C[C@H]1CC[C@@H]1[C@@H]2CC[C@]2(C)[C@@H](/C=N/OCC(=O)O)CC[C@]12O
pIC50 [6]: < 4.00
inhibition [12]: 0%

C[C@]12CC[C@H](O)C[C@H]1CC[C@@H]1[C@@H]2CC[C@]2(C)[C@@H](C=O)CC[C@]12O
pEC50 (Cavia porcellus [1]): 4.96
pIC50 [13]: 4.60
Emax [3]: 79%
Concentration giving maximal inotropic effect [14]: 300 µM

CN(C)CCON(C)C[C@H]1CC[C@]2(O)[C@@H]3CC[C@@H]4C[C@@H](O)CC[C@]4(C)[C@H]3CC[C@]12C
pIC50 [6]: < 4.00
inhibition [12]: 20%

C/C(C=O)=C\[C@H]1CC[C@]2(O)[C@@H]3CC[C@@H]4C[C@@H](O)CC[C@]4(C)[C@H]3CC[C@]12C
pIC50 [13]: 5.80

C[C@]12CC[C@H](O)C[C@H]1CC[C@@H]1[C@@H]2CC[C@]2(C)[C@@H](CCCCCCCN)CC[C@]12O
pIC50 [13]: 5.90
Emax [3]: 43%
Concentration giving maximal inotropic effect [14]: 100 µM

CN(C)CCO/N=C/C=C/C=C/[C@H]1CC[C@]2(O)[C@@H]3CC[C@@H]4C[C@@H](O)CC[C@]4(C)[C@H]3CC[C@]12C.O=C(O)C(=O)O
pEC50 (Cavia porcellus [1]): 4.70
pIC50 [13]: 5.20
Emax [3]: 145%
Concentration giving maximal inotropic effect [14]: 100 µM

CC(/C=N/OCCN)=C\[C@H]1CC[C@]2(O)[C@@H]3CC[C@@H]4C[C@@H](O)CC[C@]4(C)[C@H]3CC[C@]12C.O=C(O)/C=C/C(=O)O
Emax (Cavia porcellus [23]): 152%
pEC50 (Cavia porcellus [1]): 7.15
ED80 (Cavia porcellus [24]): 0.128 µM/kg
Emax [3]: 115%
Emax (Cavia porcellus [25]): 0.201 µM/kg
LD (Cavia porcellus [26]): 0.292 µM/kg
pIC50 [6]: 7.52

C[C@]12CC[C@H](O)C[C@H]1CC[C@@H]1[C@@H]2CC[C@]2(C)[C@@H](/C=C/C=N\OCC(=O)O)CC[C@]12O
pIC50 [6]: < 4.00
inhibition [12]: 40%

C[C@]12CC[C@H](O)C[C@H]1CC[C@@H]1[C@@H]2CC[C@]2(C)[C@@H](/C=N/OCCCCN)CC[C@]12O.O=C(O)C(=O)O
LD (Cavia porcellus [27]): 14.8 µM/kg
pEC50 (Cavia porcellus [1]): 5.54
ED80 (Cavia porcellus [28]): 1.41 µM/kg
Emax [3]: 92%
Emax (Cavia porcellus [29]): 5.03 µM/kg
pIC50 [6]: 6.30
Emax (Cavia porcellus [30]): 148%

C[C@H]1O[C@@H](O[C@H]2[C@@H](O)C[C@H](O[C@H]3[C@@H](O)C[C@H](O[C@H]4CC[C@@]5(C)[C@H](CC[C@@H]6[C@@H]5C[C@@H](O)[C@]5(C)[C@@H](C7=CC(=O)OC7)CC[C@]65O)C4)O[C@@H]3C)O[C@@H]2C)C[C@H](O)[C@@H]1O [DIGOXIN]
pEC50 (Cavia porcellus [1]): 6.42
Emax [3]: 184%
Concentration giving maximal inotropic effect [14]: 1 µM
Emax (Cavia porcellus [31]): 167%
dose to obtain Emax (Cavia porcellus [32]): 0.576 µM/kg
LD (Cavia porcellus [33]): 1.25 µM/kg
ED80 (Cavia porcellus [34]): 0.205 µM/kg

C[C@]12CC[C@H](O)C[C@H]1CC[C@@H]1[C@@H]2CC[C@]2(C)[C@@H](CCC=O)CC[C@]12O
pIC50 [13]: 4.40

CONCCC[C@H]1CC[C@]2(O)[C@@H]3CC[C@@H]4C[C@@H](O)CC[C@]4(C)[C@H]3CC[C@]12C
pIC50 [6]: < 4.00
inhibition [12]: 40%

C[C@]12CC[C@H](O)C[C@H]1CC[C@@H]1[C@@H]2CC[C@]2(C)[C@@H](/C=C/C=O)CC[C@]12O
pEC50 (Cavia porcellus [1]): 5.40
pIC50 [13]: 6.60
Emax [3]: 45%
